Data published in ChEMBL document CHEMBL4041468, “Effects of Koumine on Adjuvant- and Collagen-Induced Arthritis in Rats” (J Nat Prod, 2016).
The source made the active and inactive calls.

Experiments:
Type in all cases: functional, organism-based
[1] = system: Rattus norvegicus; assay: (§1) Antiarthritic activity in Lewis rat Freund's adjuvant-induced arthritis model assessed as reduction in mechanical withdrawal threshold at 2.5 mg/kg, ig administered through gavage pretreated for 1 hr followed by adjuvant challenge subsequent treatment for 9 days measured alternate days up to 24 days post dose
In short: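 Mechanical withdrawal threshold in Lewis AIA rats (right-paw CFA, gavage dosing 1 h pre-induction and daily 9 d), tested 1 h after dosing: 30 min habituation in individual cubicles, von Frey filament applied upward to mid-paw until withdrawal, 55 g cut-off, repeated twice at 10 min intervals; ipsilateral and contralateral paws recorded separately; n = 10.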

[2] = system: Rattus norvegicus; assay: as §1, with “hind paw volume” for “mechanical withdrawal threshold”, “dose by plethysmometer” for “dose”
In short: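 Lewis rat AIA (female, 8 weeks; 0.1 mL CFA intradermally into right hind paw), dosed by gavage 1 h pre-induction then daily for 9 d. Plethysmometer volumes of injected (ipsilateral) and uninjected (contralateral) hind paws recorded separately. Two-way ANOVA with Dunnett's T3 test; n = 10/group.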

[3] = system: Rattus norvegicus; assay: Antiarthritic activity in Lewis rat Freund's adjuvant-induced arthritis model assessed as reduction in arthritis index score at 2.5 mg/kg, ig administered through gavage pretreated for 1 hr followed by adjuvant challenge subsequent treatment for 9 days measured alternate days up to 24 days post dose
In short: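 AIA induced in female 8-week-old Lewis rats by one intradermal 0.1 mL CFA injection (10 mg heat-killed M. tuberculosis per mL paraffin oil) into right hind paw; controls received paraffin oil–water emulsion. Daily intragastric dosing from 1 h before induction through 9 d. Arthritis index scored; Kruskal–Wallis with Dunn's test; n = 10/group.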

Measured: Activity

COc1ccc2c(c1)c(CC(=O)O)c(C)n2C(=O)c1ccc(Cl)cc1
active: all assays above
